Assay [1] relates to K562. Kind of assay: Cytotoxicity against human K562 cells by MTT assay. Type of assay: functional, cell-based. (Tetrazolium assays rely on reduction of a dye to a coloured formazan, in cell work by metabolically active cells.)
The test system of assay [2] is HeLa. Kind of assay: Cytotoxicity against human HeLa cells by MTT assay. Type of assay: functional, cell-based.
Assay [3] has as its system HCT-116. Nature of the assay: Cytotoxicity against human HCT116 cells by MTT assay. Format: functional, cell-based.
Assay [4] concerns A549. Kind of assay: Cytotoxicity against human A549 cells by MTT assay. Type of assay: functional, cell-based.
The subject of assay [5] is MCF7. Kind of assay: Cytotoxicity against human MCF7 cells by MTT assay. Format: functional, cell-based.
The test system of assay [6] is Nucleic Acid. Kind of assay: Binding affinity to calf thymus DNA assessed as hyperchromic effect at 10 uM by UV-Vis spectrophotometric analysis. Format: nucleic-acid assay. Particulars: Bos taurus, in the assay text read “hypochromic” for “hyperchromic”. Summed up: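 Its concentration was set by absorption at 260 nm (6600 M⁻¹ cm⁻¹), and it was stored at 4 °C and used within 4 days. UV–vis absorption spectra of compound (10) were recorded in 20 mM Tris–HCl, pH 7.5, 25 °C, with ct-DNA increasing from 0 to 160.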

Assay [7] has as its system Nucleic Acid. Nature of the assay: Binding affinity to calf thymus DNA by fluorescence quenching technique. Format: nucleic-acid assay. Particulars: Bos taurus. In a few lines: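 Calf thymus DNA was prepared as in line 1. Compound was held at 10 while ct-DNA was titrated at 0, 10, 20, 40, 60, 80, 100, 120, 140 and 160 in 20 mM Tris–HCl, pH 7.5. Solutions were equilibrated for 1 day at 25 °C in the dark, and fluorescence emission was recorded. Kb was fitted to a single-site quenching equation.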

The structures appear in SMILES notation. The source made the active and inactive calls. The calls are words filed in the database; no cut-off is given here. A value given as a limit tells only on which side of the number the result lay.

The term IC50 denotes the concentration that gives 50% inhibition. A higher IC50 goes with a need for much substance.

In assay [1], `CN(C)CCN1C(=O)c2cccc3cc(N)cc(c23)C1=O` [AMONAFIDE] showed an IC50 above 50 µM.
`Cc1ccc([Se]CCNc2ccc3c4c(cccc24)C(=O)N(CCN(C)C)C3=O)cc1`: the IC50 in assay [2] was above 25 µM; in assay [3] it was 20 µM; in assay [1], 21.3 µM; in assay [4], 21 µM; in assay [5], 19.3 µM.
In the case of `CN(C)CCN1C(=O)c2cccc3c(NCC[Se]c4ccccc4)ccc(c23)C1=O`, the IC50 was determined as 16.8 µM in assay [2]; 19.5 µM in assay [3]; 11.7 µM in assay [1]; 17.4 µM in assay [4]; 18.2 µM in assay [5]. Also, the result in assay [6] was Active. In assay [7], this compound returned a Kb of 2.43 ×10⁴ /M.
As to `COc1ccc([Se]CCNc2ccc3c4c(cccc24)C(=O)N(CCN(C)C)C3=O)cc1`, the IC50 in assay [2] worked out at 17.9 µM; in assay [3] it was 17.6 µM; in assay [1], 16.6 µM; in assay [4], 22.3 µM; in assay [5] it was 18.3 µM.
For `CN(C)CCN1C(=O)c2cccc3c(NCC[Se]c4ccc(OC(F)(F)F)cc4)ccc(c23)C1=O` the same measures were above 25 µM, 9.9 µM, 9.4 µM, 14.4 µM and 16.4 µM.
`CN(C)CCN1C(=O)c2cccc3c(NCCSc4ccccc4)ccc(c23)C1=O`: the IC50 in assay [2] was found to be 15.1 µM; in assay [3], 16.4 µM; in assay [1], 11.2 µM; in assay [4] it was 18 µM; in assay [5], 19.1 µM. In addition, the result in assay [6] was Active. The same compound showed a Kb in assay [7] of 8.26 ×10⁴ /M.
For `CCCCCCCCN1C(=O)c2cccc3c(NCC[Se]c4ccccc4)ccc(c23)C1=O`, the IC50 in assay [2] is 16.7 µM; in assay [3] it was 18.1 µM; in assay [1] it was 18.7 µM; in assay [4], 20.6 µM; in assay [5], 11.6 µM.
For `CCCCN1C(=O)c2cccc3c(NCC[Se]c4ccccc4)ccc(c23)C1=O` the same measures were above 25 µM, above 25 µM, above 25 µM, above 25 µM and above 25 µM.
`CCN(CC)CCN1C(=O)c2cccc3c(NCC[Se]c4ccccc4)ccc(c23)C1=O`: the half-maximal inhibitory concentration (IC50) in assay [2] amounted to 15.5 µM; in assay [3] it was 14.6 µM; in assay [1], 8.9 µM; in assay [4], 10.7 µM; in assay [5], 11.9 µM.
For `CN(C)CCN1C(=O)c2cccc3c(N4CC[Se]CC4)ccc(c23)C1=O` the same measures were 5.6 µM, 5.4 µM, 5.3 µM, 8.7 µM and 5.3 µM.
